Experimental data as given in ChEMBL document CHEMBL1148351, “Probing the pharmacophore for allosteric ligands of muscarinic M2 receptors: SAR and QSAR studies in a series of bisquaternary salts of caracurine V and related ring systems” (J Med Chem, 2004).
Activity calls are given as the source filed them. No cut-off for these calls is given here.

Tests used:
[1] = molecular target: T1, Muscarinic acetylcholine receptor M2 (Sus scrofa) (UniProt P06199); assay: Equilibrium binding to muscarinic acetylcholine receptor M2 using [3H]NMS in porcine heart ventricles
T1 sequence (whole entry): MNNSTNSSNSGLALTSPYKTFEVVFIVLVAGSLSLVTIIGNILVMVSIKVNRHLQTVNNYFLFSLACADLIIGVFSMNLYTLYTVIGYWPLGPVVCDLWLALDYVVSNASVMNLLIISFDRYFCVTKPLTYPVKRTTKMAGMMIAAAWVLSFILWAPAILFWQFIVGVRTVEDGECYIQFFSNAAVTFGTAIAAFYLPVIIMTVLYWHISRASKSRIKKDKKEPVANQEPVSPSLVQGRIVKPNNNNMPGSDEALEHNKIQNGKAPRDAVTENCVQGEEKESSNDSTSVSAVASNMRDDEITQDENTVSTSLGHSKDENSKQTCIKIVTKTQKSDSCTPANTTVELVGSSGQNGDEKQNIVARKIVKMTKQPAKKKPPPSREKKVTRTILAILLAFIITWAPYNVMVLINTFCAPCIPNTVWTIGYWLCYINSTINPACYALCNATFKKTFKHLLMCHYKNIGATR

[2] = molecular target: T1, Muscarinic acetylcholine receptor M2 (Sus scrofa); assay: Concentration for half maximal inhibition of [3H]NMS dissociation from muscarinic acetylcholine receptor M2 in porcine heart ventricles
Method in brief: (§1)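 Porcine cardiac homogenates, 0.2 nM [3H]NMS in 4 mM Na2HPO4/1 mM KH2PO4 pH 7.4, 23 °C; preincubated 30 min, then dissociation started with 1 μM atropine with or without modulator. Specific binding sampled over 120 min (complete) or at t=0 and 10 min (two-point). Apparent k-1 expressed as % control; four-parameter logistic fit gives EC0.5,diss. Two to four experiments; nonspecific defined by 10^-6 M atropine; filtration, scintillation counting.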

[3] = molecular target: T1, Muscarinic acetylcholine receptor M2 (Sus scrofa); assay: Effective concentration for half maximal inhibition of [3H]NMS dissociation from Muscarinic acetylcholine receptor M2 in porcine heart ventricles; Non-active
Method in brief: as §1

Row | Structure (SMILES) | [3H]NMS equilibrium binding (%) [1] | pEC0.5 [2] | pEC0.5 [3]
1 | O=[N+]([O-])c1ccc(C[N+]23CC[C@@]45c6ccccc6N6[C@@H]7OCC=C8C[N+]9(Cc%10ccc([N+](=O)[O-])cc%10)CC[C@]%10%11c%12ccccc%12N([C@@H]%12OCC=C(C2)[C@H](C[C@@H]43)C%12[C@H]65)[C@H]%10[C@H]7[C@H]8C[C@@H]%119)cc1 (stereo partly drawn) | 99.8% | 6.47 | –
2 | C=CC[N+]12CC[C@@]34c5ccccc5N5[C@@H]6OCC=C7CN8CC[C@]9%10c%11ccccc%11N([C@@H]%11OCC=C(C1)[C@H](C[C@@H]32)[C@@H]%11[C@H]54)[C@H]9[C@H]6[C@H]7C[C@H]8%10 (stereo partly drawn) | 81.4% | 7.74 | –
3 | CC#CC[N@+]12CCC34c5ccccc5N5C6OCC=C7C[N@+]8(CC#CC)CCC9%10c%11ccccc%11N(C%11OCC=C(C1)C(CC32)C%11C54)C9C6C7CC%108 (stereo partly drawn) | 103% | 7.36 | –
4 | C=CC[N+]12CC[C@@]34c5ccccc5N5/C=C6\C7N(c8ccccc8[C@@]78CC[N+]7(CC=C)C/C(=C/CO)[C@@H]6C[C@@H]87)[C@@H]6OCC=C(C1)[C@H](C[C@@H]32)C6C54 (stereo partly drawn) | 119% | 8.57 | –
5 | C[N@@+]12CC[C@@]34c5ccccc5N5/C=C6/[C@H]7C[C@H]8[C@@]9(CC[N@@+]8(C)C/C7=C/CO)c7ccccc7N(/C=C(/[C@@H](C[C@@H]31)/C(=C\CO)C2)[C@H]54)[C@@H]69 | 104% | 7.02 | –
6 | C1=C2C[N@+]3(Cc4ccccc4)CCC45c6ccccc6N6C7OCC=C8C[N@+]9(Cc%10ccccc%10)CCC%10%11c%12ccccc%12N(C(OC1)C(C2CC43)C65)C%10C7C8CC%119 (stereo partly drawn) | 86.4% | 7.12 | –
7 | C1=C2C[N@+]3(Cc4ccc5ccccc5c4)CCC45c6ccccc6N6C7OCC=C8C[N@+]9(Cc%10ccc%11ccccc%11c%10)CCC%10%11c%12ccccc%12N(C(OC1)C(C2CC43)C65)C%10C7C8CC%119 (stereo partly drawn) | 89% | 5.82 | –
8 | OC/C=C1\C[N+]2(C3C=CCCC3)CCC34c5ccccc5N5/C=C6/C7CC8C9(CC[N+]8(C8C=CCCC8)C/C7=C/CO)c7ccccc7N(/C=C(/C1CC32)C54)C69 (stereo not drawn) | 118% | 8.07 | –
9 | [O-][N+]12CC[C@@]34c5ccccc5N5[C@@H]6OCC=C7C[N+]8([O-])CC[C@]9%10c%11ccccc%11N([C@@H]%11OCC=C(C1)[C@H](C[C@@H]32)C%11[C@H]54)[C@H]9[C@H]6[C@H]7C[C@@H]%108 (stereo partly drawn) | – | – | inactive
10 | C1=C2C[N+]3(CC4CO4)CC[C@@]45c6ccccc6N6[C@@H]7OCC=C8C[N+]9(CC%10CO%10)CC[C@]%10%11c%12ccccc%12N([C@H](OC1)[C@H](C2C[C@@H]43)[C@H]65)[C@H]%10[C@H]7[C@H]8C[C@@H]%119 (stereo partly drawn) | 110% | 7.19 | –
11 | COc1ccc(C[N+]23CC[C@@]45c6ccccc6N6[C@@H]7OCC=C8C[N+]9(Cc%10ccc(OC)c(OC)c%10)CC[C@]%10%11c%12ccccc%12N([C@@H]%12OCC=C(C2)[C@H](C[C@@H]43)C%12[C@H]65)[C@H]%10[C@H]7[C@H]8C[C@@H]%119)cc1OC (stereo partly drawn) | 100% | 6.47 | –
12 | Brc1ccc(C[N+]23CC[C@@]45c6ccccc6N6[C@@H]7OCC=C8C[N+]9(Cc%10ccc(Br)cc%10)CC[C@]%10%11c%12ccccc%12N([C@@H]%12OCC=C(C2)[C@H](C[C@@H]43)[C@@H]%12[C@H]65)[C@H]%10[C@H]7[C@H]8C[C@@H]%119)cc1 (stereo partly drawn) | 113% | 6.29 | –
13 | C[N+]12CC[C@@]34c5ccccc5N5[C@@H]6OCC=C7C[N+]8(C)CC[C@]9%10c%11ccccc%11N([C@@H]%11OCC=C(C1)[C@H](C[C@@H]32)[C@@H]%11[C@H]54)[C@H]9[C@H]6[C@H]7C[C@@H]%108 (stereo partly drawn) | 115% | 8.09 | –
14 | COc1ccc(C[N+]23CC[C@@]45c6ccccc6N6[C@@H]7OCC=C8C[N+]9(Cc%10ccc(OC)cc%10)CC[C@]%10%11c%12ccccc%12N([C@@H]%12OCC=C(C2)[C@H](C[C@@H]43)[C@@H]%12[C@H]65)[C@H]%10[C@H]7[C@H]8C[C@@H]%119)cc1 (stereo partly drawn) | 70.4% | 5.95 | –
15 | C1=C2CN3CC[C@]45c6ccccc6N6[C@@H]7OCC=C8CN9CC[C@]%10%11c%12ccccc%12N([C@H](OC1)[C@@H]([C@H]64)[C@H]2C[C@H]35)[C@H]%10[C@H]7[C@H]8C[C@H]9%11 | 95.8% | 6.36 | –
16 | FC(F)(F)c1ccc(C[N+]23CC[C@@]45c6ccccc6N6[C@@H]7OCC=C8C[N+]9(Cc%10ccc(C(F)(F)F)cc%10)CC[C@]%10%11c%12ccccc%12N([C@@H]%12OCC=C(C2)[C@H](C[C@@H]43)[C@@H]%12[C@H]65)[C@H]%10[C@H]7[C@H]8C[C@@H]%119)cc1 (stereo partly drawn) | 87% | 5.76 | –
17 | C[N+]12CC[C@@]34c5ccccc5N5[C@@H]6OCC[C@@H]7C[N+]8(C)CC[C@]9%10c%11ccccc%11N([C@@H]%11OCC[C@H](C1)[C@H](C[C@@H]32)C%11[C@H]54)[C@H]9[C@H]6[C@H]7C[C@@H]%108 (stereo partly drawn) | 104% | 8.44 | –
18 | C=CC[N+]12CC[C@]34c5cc(OC)c(OC)cc5N5C3[C@@H]3[C@@H](OCC=C(C1)[C@@H]3C[C@@H]42)N1c2cc(OC)c(OC)cc2[C@@]23CC[N+]4(CC=C)CC6=CCO[C@@H]5[C@@H](C12)[C@H]6C[C@@H]34 (stereo partly drawn) | – | 6.69 | –
19 | O=C(C[N+]12CC[C@@]34c5ccccc5N5[C@@H]6OCC=C7C[N+]8(CC(=O)c9ccccc9)CC[C@]9%10c%11ccccc%11N([C@@H]%11OCC=C(C1)[C@H](C[C@@H]32)[C@@H]%11[C@H]54)[C@H]9[C@H]6[C@H]7C[C@@H]%108)c1ccccc1 (stereo partly drawn) | 6.1% | 5.49 | –
20 | NC(=O)C[N+]12CC[C@@]34c5ccccc5N5[C@@H]6OCC=C7C[N+]8(CC(N)=O)CC[C@]9%10c%11ccccc%11N([C@@H]%11OCC=C(C1)[C@H](C[C@@H]32)[C@@H]%11[C@H]54)[C@H]9[C@H]6[C@H]7C[C@@H]%108 (stereo partly drawn) | 87.8% | 6.65 | –
21 | N#CC[N+]12CC[C@@]34c5ccccc5N5[C@@H]6OCC=C7C[N+]8(CC#N)CC[C@]9%10c%11ccccc%11N([C@@H]%11OCC=C(C1)[C@H](C[C@@H]32)C%11[C@H]54)[C@H]9[C@H]6[C@H]7C[C@@H]%108 (stereo partly drawn) | 85.3% | 6.69 | –
22 | C1=C2C[N@+]3(CC4CC4)CCC45c6ccccc6N6C7OCC=C8C[N@+]9(CC%10CC%10)CCC%10%11c%12ccccc%12N(C(OC1)C(C2CC43)C65)C%10C7C8CC%119 (stereo partly drawn) | 110% | 7.86 | –
23 | C[N+]12CCC34c5ccccc5N5/C=C6/C7CC8C9(CC[N+]8(C)C/C7=C/CO)c7ccccc7N(/C=C(/C(CC31)/C(=C/CO)C2)C54)C69 (stereo not drawn) | 119% | 7.87 | –
24 | Fc1c(F)c(F)c(C[N@+]23CCC45c6ccccc6N6C7OCC=C8C[N@+]9(Cc%10c(F)c(F)c(F)c(F)c%10F)CCC%10%11c%12ccccc%12N(C%12OCC=C(C2)C(CC43)C%12C65)C%10C7C8CC%119)c(F)c1F (stereo partly drawn) | 111% | 7.27 | –
25 | C#CC[N@+]12CCC34c5ccccc5N5C6OCC=C7C[N@+]8(CC#C)CCC9%10c%11ccccc%11N(C%11OCC=C(C1)C(CC32)C%11C54)C9C6C7CC%108 (stereo partly drawn) | 105% | 8.36 | –
26 | C=CC[N+]12CC[C@@]34c5ccccc5N5[C@@H]6OCC=C7C[N+]8(CC=C)CC[C@]9%10c%11ccccc%11N([C@@H]%11OCC=C(C1)[C@H](C[C@@H]32)[C@@H]%11[C@H]54)[C@H]9[C@H]6[C@H]7C[C@@H]%108 (stereo partly drawn) | 109% | 7.95 | –
27 | C/C=C/C[N@+]12CCC34c5ccccc5N5C6OCC=C7C[N@+]8(C/C=C/C)CCC9%10c%11ccccc%11N(C%11OCC=C(C1)C(CC32)C%11C54)C9C6C7CC%108 (stereo partly drawn) | 100% | 7.14 | –
28 | O=C1c2ccccc2C(=O)N1CCC[N@+]12CCC34c5ccccc5N5C6OCC=C7C[N@+]8(CCCN9C(=O)c%10ccccc%10C9=O)CCC9%10c%11ccccc%11N(C%11OCC=C(C1)C(CC32)C%11C54)C9C6C7CC%108 (stereo partly drawn) | 88.4% | 6.43 | –
29 | C=CC[N@@+]12CC[C@@]34c5ccccc5N5/C=C6/[C@H]7C[C@H]8[C@@]9(CC[N@@+]8(CC=C)C/C7=C/CO)c7ccccc7N(/C=C(/[C@@H](C[C@@H]31)/C(=C\CO)C2)[C@H]54)[C@@H]69 | 116% | 8.65 | –
30 | C1=CC([N@+]23CCC45c6ccccc6N6C7OCC=C8C[N@+]9(C%10C=CCCC%10)CCC%10%11c%12ccccc%12N(C%12OCC=C(C2)C(CC43)C%12C65)C%10C7C8CC%119)CCC1 (stereo partly drawn) | 109% | 7.7 | –
